system: HL-60; experiment: Growth inhibition of human HL60 cells after 3 days by MTT assay; assay type: functional, cell-based; details: HL-60, 72 h
Procedure, shortened: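 HL-60 human leukemia cells, […], seeded at 4000-5000 cells/well and […] before compound addition. Compounds tested at 0.01, 0.1, 1, 10 and 100 µg/mL for 3 days. MTT (5 mg/mL) added, formazan dissolved in DMSO after 4 h, OD read at 570 nm. Growth inhibition (%) = (OD_control − OD_treated)/OD_control × 100. Doxorubicin served as positive control.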

IC50 [µM] | Structure (SMILES)
11 | CCCCCC/C=C/C=C/C#CC#C/C=C\CO
11 | CCCCC/C=C\CC#CC#C/C=C\CO
> 10 | CC(=O)OC/C=C/C=C/C#CC/C=C\CCCCCCCCOC(C)=O
11 | CCCCCC/C=C/C=C/C#C/C=C/C=C/COC(C)=O
> 10 | OC/C=C/C=C/C#CC/C=C\CCCCCCCCO
9.4 | CCC[C@H](O)CC/C=C/C=C/C#CC#C/C=C\COC(C)=O
11 | CCCC(=O)CC/C=C/C=C/C#CC#C/C=C\CO [BUPLEURONOL]

The remaining lines, values behind:

Structure (SMILES) | IC50 [µM]
OC/C=C\C#CC#CC/C=C\CCCCCCCCO | > 10
CCCCCCC/C=C\CC#CC#C/C=C\CO | 11
CCCCCCC/C=C\CC#C/C=C/C=C/COC(C)=O | 11
CCCC/C=C/C=C/C#CC#C/C=C\CO | 11
CCC[C@H](CC/C=C/C=C/C#CC#C/C=C\CO)OC(C)=O [ACETYLBUPLEUROTOXIN] | 11
CCC[C@H](O)CC/C=C/C=C/C#CC#C/C=C\CO [BUPLEUROTOXIN] | 4.9
